Source: ChEMBL document CHEMBL4145607, “Tamarixetin Exhibits Anti-inflammatory Activity and Prevents Bacterial Sepsis by Increasing IL-10 Production” (J Nat Prod, 2018)
The source made the active and inactive calls.

Experiments:
BMDC [1] = assay: Inhibition of LPS-induced immune response in C57BL/6 mouse BMDC assessed as increase in IL10 secretion up to 25 uM pretreated for 30 mins followed by LPS-challenge measured after 6 hrs by ELISA; assay type: functional, cell-based
In short: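 Mouse BMDCs (female C57BL/6 bone marrow, GM-CSF-derived, ≥90% CD11c+ on day 7) pretreated 30 min with graded compound concentrations, then stimulated with LPS 50 ng/mL for 6 h. Supernatant TNF-α, IL-6, IL-10 and IL-12p70 quantified by sandwich ELISA. Mean ± SEM vs LPS-only cells; experiments repeated at least three times.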

Mus musculus [2] = assay: Antiinflammatory activity in Balb/c mouse model of LPS-induced endotoxemia assessed as increase in IL10 producing dendritic cells in splenocyte at 1 mg/kg, ip pretreated for 1 hr followed by LPS-challenge measured after 12 hrs by flow cytometric analysis; assay type: functional, organism-based
BMDC [3] = assay: Inhibition of Escherichia coli DH5alpha infection-induced immune response in C57BL/6 mouse BMDC assessed as increase in IL10 secretion at 25 uM pretreated for 60 to 120 mins followed by Escherichia coli DH5alpha infection for 6 hrs by ELISA; assay type: functional, cell-based
In short: (§1)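 C57BL/6 BMDCs received 25 μM compound and E. coli DH5α, 3 × 10^6 CFU·mL−1. Schedules were: compound 30 min before a 6 h infection; co-addition for 6 h; or compound for 30, 60, 90 or 120 min plus 6 h infection. Supernatant TNF-α, IL-6, IL-10 and IL-12p70 were measured by ELISA. At least three experiments in triplicate.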

BMDC [4] = assay: Inhibition of Escherichia coli DH5alpha infection-induced immune response in C57BL/6 mouse BMDC assessed as reduction in IL-12p70 secretion at 25 uM pretreated for 60 to 120 mins followed by Escherichia coli DH5alpha infection for 6 hrs by ELISA; assay type: functional, cell-based; in short: as §1
Mus musculus [5] = assay: (§2) Antiseptic activity in Balb/c mouse model of Escherichia coli K1 infection-induced sepsis assessed as reduction in bacterial count in lungs at 1 mg/kg, ip pretreated for 1 hr followed by Escherichia coli K1 infection measured after 12 hrs; assay type: functional, organism-based
In short: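 Pretreatment was 1 mg·kg−1 i.p. 1 h before i.p. E. coli K1 (1 × 10^6 CFU per mouse) in BALB/c mice. At 12 h, lungs, liver and kidneys were homogenized in PBS and diluted 1:1000. 10 μL was plated on LB agar, incubated 24 h at 37 °C, and colonies counted.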

Mus musculus [6] = assay: Antiseptic activity in Balb/c mouse model of Escherichia coli K1 infection-induced sepsis assessed as reduction in serum blood urea nitrogen level at 1 mg/kg, ip pretreated for 1 hr followed by Escherichia coli K1 infection measured after 2 hrs by ELISA; assay type: functional, organism-based
Mus musculus [7] = assay: Antiinflammatory activity in Balb/c mouse model of LPS-induced endotoxemia assessed as reduction in TNFalpha level in lungs at 1 mg/kg, ip pretreated for 1 hr followed by LPS-challenge measured after 12 hrs by ELISA; assay type: functional, organism-based
In short: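 BALB/c mice got 1 mg·kg−1 i.p. 1 h before i.p. LPS 10 mg·kg−1. After 12 h, TNF-α and IL-6 in lung lysates were measured by sandwich ELISA. Means ± SEM.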

Mus musculus [8] = assay: as §2, with “infiltration of immune cells” for “bacterial count”, “hrs by hematoxylin and eosin staining based microscopic analysis” for “hrs”; assay type: functional, organism-based
In short: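 BALB/c mice were given 1 mg·kg−1 i.p. 1 h before i.p. E. coli K1 (1 × 10^6 CFU per mouse). At 12 h, lungs were perfused and formalin-fixed. Sections were H&E-stained and examined by microscope. Representative of three independent experiments.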

Mus musculus [9] = assay: Antiseptic activity in Balb/c mouse model of Escherichia coli K1 infection-induced sepsis assessed as reduction in serum ALT level at 1 mg/kg, ip pretreated for 1 hr followed by Escherichia coli K1 infection measured after 2 hrs by ELISA; assay type: functional, organism-based
BMDC [10] = assay: Inhibition of LPS-induced immune response in C57BL/6 mouse BMDC assessed as reduction in TNFalpha secretion at 25 uM treated 6 hrs post LPS-challenge measured after 60 to 120 mins by ELISA; assay type: functional, cell-based
In short: (§3)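 Bone marrow DCs from 6-week-old female C57BL/6 mice, RBC-lysed, cultured in RPMI-1640/10% FBS with 10 ng/mL rmGM-CSF, 37 °C, 5% CO2. Cells given LPS 50 ng/mL for 6 h, then 25 μM compound added for 30, 60, 90 or 120 min. Supernatant TNF-α, IL-6, IL-10, IL-12p70 measured by sandwich ELISA. Mean ± SEM, compared with LPS-only DCs.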

Mus musculus [11] = assay: Antiseptic activity in Balb/c mouse model of Escherichia coli K1 infection-induced sepsis assessed as reduction in serum TNFalpha level at 1 mg/kg, ip pretreated for 1 hr followed by Escherichia coli K1 infection measured after 2 hrs by ELISA; assay type: functional, organism-based
In short: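 BALB/c mice received 1 mg·kg−1 i.p. 1 h before i.p. E. coli K1 RS218, 1 × 10^6 CFU per mouse. Serum was collected at 2 h, and TNF-α, IL-6 and IL-10 were quantified by sandwich ELISA. Means ± SEM.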

BMDC [12] = assay: Inhibition of LPS-induced immune response in C57BL/6 mouse BMDC assessed as increase in IL10 secretion at 25 uM treated 6 hrs post LPS-challenge measured after 30 mins by ELISA; assay type: functional, cell-based; in short: as §3
[13] = biological target: Mitogen-activated protein kinase 8 (Homo sapiens) (UniProt P45983); assay: Binding affinity to human C-terminal His6-tagged JNK1alpha1 (1 to 364 residues) expressed in Escherichia coli by tryptophan fluorescence quenching assay
In short: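 C-terminally His6-tagged human JNK1 (10 μM) was titrated with compound (0–100 μM; final protein:inhibitor 1:10) in 50 mM sodium phosphate, 100 mM NaCl, pH 8.0, at 25 °C. Tryptophan emission was recorded at 290–600 nm with excitation at 290 nm.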

BMDC [14] = assay: Inhibition of LPS-induced immune response in C57BL/6 mouse BMDC assessed as reduction in IL-12p70 secretion at 25 uM treated 6 hrs post LPS-challenge measured after 60 to 120 mins by ELISA; assay type: functional, cell-based; in short: as §3

Sequence of Mitogen-activated protein kinase 8 (Homo sapiens) (P45983 whole entry, the tested form may be a part): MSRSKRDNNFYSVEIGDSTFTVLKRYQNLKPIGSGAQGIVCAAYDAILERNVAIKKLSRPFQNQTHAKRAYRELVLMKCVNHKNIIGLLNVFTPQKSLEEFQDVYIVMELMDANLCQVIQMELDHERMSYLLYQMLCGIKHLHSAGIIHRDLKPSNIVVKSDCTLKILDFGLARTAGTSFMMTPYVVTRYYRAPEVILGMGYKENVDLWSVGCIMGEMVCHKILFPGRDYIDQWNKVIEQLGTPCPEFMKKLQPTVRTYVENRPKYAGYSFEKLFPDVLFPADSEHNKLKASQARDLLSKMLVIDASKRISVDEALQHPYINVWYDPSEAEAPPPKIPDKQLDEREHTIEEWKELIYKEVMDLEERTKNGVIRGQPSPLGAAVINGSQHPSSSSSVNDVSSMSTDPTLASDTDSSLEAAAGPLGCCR

COc1ccc(-c2oc3cc(O)cc(O)c3c(=O)c2O)cc1O [TAMARIXETIN]
4.9 ×10⁵ /M: K [13]
active: inhibition (BMDC [1]) | Activity (Mus musculus [2]) | Activity (Mus musculus [5]) | Activity (Mus musculus [6]) | Activity (Mus musculus [7]) | Activity (Mus musculus [8]) | Activity (Mus musculus [9]) | Activity (Mus musculus [11]) | inhibition (BMDC [12])
inactive: inhibition (BMDC [3]) | inhibition (BMDC [4]) | inhibition (BMDC [10]) | inhibition (BMDC [14])
